Data published in ChEMBL document CHEMBL3352241, “Design, synthesis and pharmacological evaluation of chalcone derivatives as acetylcholinesterase inhibitors” (Bioorg Med Chem, 2014).

Key:
[1] = Octanol-water partition coefficient, log P of the compound at pH 7.4 by classical shake-flask method; format: physicochemical
[2] = target: Cholinesterase (Homo sapiens, UniProt P06276); experiment: Inhibition of BuChE (unknown origin) using butyrylthiocholine iodide as substrate incubated for 25 mins by Ellman's method
Summary of the method: (§1)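 Ellman spectrophotometric assay, slightly modified. Compounds were dissolved in tween 80 (0.06% final per reaction), then diluted in 2% tween 80–water. The enzyme, substrate (acetylthiocholine iodide for AChE, butyrylthiocholine iodide for BuChE) and compound were incubated in Na2HPO4/NaH2PO4 buffer pH 8.0 at 30 °C for 25 min. IC50 was calculated by the Bliss method and reported as mean ± SD.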

[3] = target: Cholinesterases; ACHE & BCHE (Homo sapiens) (UniProt P06276+P22303); experiment: Selectivity ratio of IC50 for BChE (unknown origin) to IC50 for AChE (unknown origin)
[4] = target: T1, Acetylcholinesterase (Homo sapiens, UniProt P22303); experiment: Inhibition of AChE (unknown origin) using acetylthiocholine iodide as substrate incubated for 25 mins by Ellman's method
Summary of the method: as §1, with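 “min. The reaction was stopped with 20% SDS, 10 mmol/L DTNB was added, and absorbance was read at 412 nm. Five concentrations per compound, in triplicate, spanned 20–80% inhibition.” for “min.”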

[5] = target: T1, Acetylcholinesterase; experiment: Non-competitive inhibition of AChE (unknown origin) incubated for 25 mins by Lineweaver-Burk plot analysis
[6] = target: T1, Acetylcholinesterase; experiment: Competitive inhibition of AChE (unknown origin) incubated for 25 mins by Lineweaver-Burk plot analysis

T1 sequence (P22303 whole entry): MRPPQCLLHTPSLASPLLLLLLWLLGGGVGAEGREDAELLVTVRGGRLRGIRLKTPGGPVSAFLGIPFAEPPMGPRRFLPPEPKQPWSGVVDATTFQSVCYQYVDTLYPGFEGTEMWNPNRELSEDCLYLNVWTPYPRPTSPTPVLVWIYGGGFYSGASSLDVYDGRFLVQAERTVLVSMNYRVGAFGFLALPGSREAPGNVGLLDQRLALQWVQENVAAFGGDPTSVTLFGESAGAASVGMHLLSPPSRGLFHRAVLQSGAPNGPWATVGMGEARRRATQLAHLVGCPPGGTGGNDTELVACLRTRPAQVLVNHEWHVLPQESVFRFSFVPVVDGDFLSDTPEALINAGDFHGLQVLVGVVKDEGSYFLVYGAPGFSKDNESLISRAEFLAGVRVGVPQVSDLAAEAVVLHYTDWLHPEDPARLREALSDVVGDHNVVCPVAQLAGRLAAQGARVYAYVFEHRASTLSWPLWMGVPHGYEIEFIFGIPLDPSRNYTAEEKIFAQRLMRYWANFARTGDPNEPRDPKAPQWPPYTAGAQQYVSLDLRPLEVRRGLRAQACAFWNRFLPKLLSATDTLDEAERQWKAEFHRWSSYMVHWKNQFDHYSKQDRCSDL
Chain of Cholinesterases; ACHE & BCHE (Homo sapiens) (P06276 whole entry, looked up): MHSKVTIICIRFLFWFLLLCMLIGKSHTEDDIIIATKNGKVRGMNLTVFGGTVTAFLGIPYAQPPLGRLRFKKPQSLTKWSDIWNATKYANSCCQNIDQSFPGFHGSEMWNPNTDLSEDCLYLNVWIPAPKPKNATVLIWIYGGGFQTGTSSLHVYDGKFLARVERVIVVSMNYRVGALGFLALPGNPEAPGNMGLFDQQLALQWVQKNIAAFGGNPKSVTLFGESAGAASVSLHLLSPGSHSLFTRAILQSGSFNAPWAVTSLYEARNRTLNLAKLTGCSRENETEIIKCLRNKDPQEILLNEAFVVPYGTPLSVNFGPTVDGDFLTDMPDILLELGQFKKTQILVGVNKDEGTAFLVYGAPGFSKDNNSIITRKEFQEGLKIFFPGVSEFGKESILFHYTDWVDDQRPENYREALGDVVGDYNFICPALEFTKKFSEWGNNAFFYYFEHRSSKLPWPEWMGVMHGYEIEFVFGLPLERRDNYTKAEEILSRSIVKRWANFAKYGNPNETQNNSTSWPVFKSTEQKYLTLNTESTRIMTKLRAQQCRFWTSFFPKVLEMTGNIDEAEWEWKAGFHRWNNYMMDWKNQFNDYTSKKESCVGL
Chain of Cholinesterases; ACHE & BCHE (Homo sapiens) (P22303 whole entry, looked up): as the sequence (P22303 whole entry) above
Chain of Cholinesterase (P06276 whole entry): as the sequence (P06276 whole entry, looked up) above

| Compound | logD [1] | IC50 [2] [µM] | Ratio IC50 [3] | IC50 [4] [µM] | Ki [5] [µM] | Ki [6] [µM] |
| --- | --- | --- | --- | --- | --- | --- |
| CCCCN(CCCC)CCCOc1ccc(C(=O)/C=C/c2ccccc2)cc1 | 2.06 | 68.3 | 0.45 | 152 |  |  |
| CCCCN(CCCC)CCCCCOc1ccc(C(=O)/C=C/c2ccccc2)cc1 | 2.14 | 96.9 |  | 76.9 |  |  |
| CCCN(CCC)CCCCOc1ccc(C(=O)/C=C/c2ccccc2)cc1 | 1.95 | 8.84 | 1.5 | 5.91 |  |  |
| CN(C)CCCCCOc1ccc(C(=O)/C=C/c2ccccc2)cc1 | 1.73 | 17.4 | 1.33 | 13.1 |  |  |
| CN(C)CCCCOc1ccc(C(=O)/C=C/c2ccccc2)cc1 | 1.64 | 11.8 | 1.32 | 8.95 |  |  |
| CCCCN(CCCC)CCOc1ccc(C(=O)/C=C/c2ccccc2)cc1 | 2 | 279 | 1.1 | 253 |  |  |
| O=C(/C=C/c1ccccc1)c1ccc(O)cc1 [4'-HYDROXYCHALCONE] |  | > 500 |  | > 500 |  |  |
| CCCN(CCC)CCCCCOc1ccc(C(=O)/C=C/c2ccccc2)cc1 | 2.01 | 39.7 | 2.09 | 29.5 |  |  |
| CCCCN(CCCC)CCCCOc1ccc(C(=O)/C=C/c2ccccc2)cc1 | 2.09 | 41.9 | 1.91 | 21.9 |  |  |
| CCCN(CCC)CCOc1ccc(C(=O)/C=C/c2ccccc2)cc1 | 1.86 | 52.6 | 0.81 | 64.5 |  |  |
| CCN(CC)CCCCOc1ccc(C(=O)/C=C/c2ccccc2)cc1 | 1.74 | 10.2 | 0.44 | 23.2 |  |  |
| CCCN(CCC)CCCOc1ccc(C(=O)/C=C/c2ccccc2)cc1 | 1.91 | 10.1 | 0.41 | 24.6 |  |  |
| CN(C)CCOc1ccc(C(=O)/C=C/c2ccccc2)cc1 | 1.49 | 20.4 | 4.35 | 4.68 | 3.52 | 7.99 |
| CN(C)CCCCCCOc1ccc(C(=O)/C=C/c2ccccc2)cc1 | 1.8 | 10.4 | 0.73 | 14.2 |  |  |
| CN(C)CCCOc1ccc(C(=O)/C=C/c2ccccc2)cc1 | 1.59 | 32.3 | 3.08 | 10.5 |  |  |
| CCCN(CCC)CCCCCCOc1ccc(C(=O)/C=C/c2ccccc2)cc1 | 2.07 | 40.7 | 0.92 | 44.1 |  |  |
| CCN(CC)CCCCCCOc1ccc(C(=O)/C=C/c2ccccc2)cc1 | 1.91 | 18.5 | 0.37 | 50.4 |  |  |
| CCCCN(CCCC)CCCCCCOc1ccc(C(=O)/C=C/c2ccccc2)cc1 | 2.19 | 75.1 | 0.46 | 163 |  |  |
| CCN(CC)CCOc1ccc(C(=O)/C=C/c2ccccc2)cc1 | 1.61 | 31.6 | 4.14 | 7.63 |  |  |
| CCN(CC)CCCOc1ccc(C(=O)/C=C/c2ccccc2)cc1 | 1.71 | 20.1 | 0.89 | 22.5 |  |  |
| CCN(CC)CCCCCOc1ccc(C(=O)/C=C/c2ccccc2)cc1 | 1.84 | 26.3 | 0.77 | 34.1 |  |  |
